Test results: PubChem BioAssay AID623920 (The Scripps Research Institute Molecular Screening Center, 2012)
Several values for one entry are separate records, joined by “and”; a condition that tells them apart may be missing. Equal values may be shown once. Activity calls are given as the source filed them.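 Rule for the calls: active = compounds halving RecBCD DNA-cutting activity at 52000 nM or lower IC50; inactive = the rest.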

target: RecBCD enzyme subunit RecC (Escherichia coli (strain K12)) + RecBCD enzyme subunit RecB (Escherichia coli (strain K12)) (UniProt P07648+P08394); experiment: RecBCD dsDNA exonuclease inhibition potency – biochemical, radioactivity readout, powder samples, counter-screen for AddAB inhibitor project, dose response (AID 623920); details: purified RecBCD, [3H] dsDNA nuclease, TCA-soluble radioactivity
Outline: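 System – purified E. coli RecBCD · Input – RecBCD enzyme at 0.15 units (4.5 nM) per reaction · Reagent – [3H] T7 dsDNA, 6 µM nucleotides · Timing – compound with enzyme on ice first, nuclease reaction 20 min at 37 °C · Signal – TCA-soluble radioactivity by scintillation · Replication – triplicate measurement per compound dose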

Sequence of RecBCD enzyme subunit RecC (Escherichia coli (strain K12)) + RecBCD enzyme subunit RecB (Escherichia coli (strain K12)) (P07648 whole entry, looked up): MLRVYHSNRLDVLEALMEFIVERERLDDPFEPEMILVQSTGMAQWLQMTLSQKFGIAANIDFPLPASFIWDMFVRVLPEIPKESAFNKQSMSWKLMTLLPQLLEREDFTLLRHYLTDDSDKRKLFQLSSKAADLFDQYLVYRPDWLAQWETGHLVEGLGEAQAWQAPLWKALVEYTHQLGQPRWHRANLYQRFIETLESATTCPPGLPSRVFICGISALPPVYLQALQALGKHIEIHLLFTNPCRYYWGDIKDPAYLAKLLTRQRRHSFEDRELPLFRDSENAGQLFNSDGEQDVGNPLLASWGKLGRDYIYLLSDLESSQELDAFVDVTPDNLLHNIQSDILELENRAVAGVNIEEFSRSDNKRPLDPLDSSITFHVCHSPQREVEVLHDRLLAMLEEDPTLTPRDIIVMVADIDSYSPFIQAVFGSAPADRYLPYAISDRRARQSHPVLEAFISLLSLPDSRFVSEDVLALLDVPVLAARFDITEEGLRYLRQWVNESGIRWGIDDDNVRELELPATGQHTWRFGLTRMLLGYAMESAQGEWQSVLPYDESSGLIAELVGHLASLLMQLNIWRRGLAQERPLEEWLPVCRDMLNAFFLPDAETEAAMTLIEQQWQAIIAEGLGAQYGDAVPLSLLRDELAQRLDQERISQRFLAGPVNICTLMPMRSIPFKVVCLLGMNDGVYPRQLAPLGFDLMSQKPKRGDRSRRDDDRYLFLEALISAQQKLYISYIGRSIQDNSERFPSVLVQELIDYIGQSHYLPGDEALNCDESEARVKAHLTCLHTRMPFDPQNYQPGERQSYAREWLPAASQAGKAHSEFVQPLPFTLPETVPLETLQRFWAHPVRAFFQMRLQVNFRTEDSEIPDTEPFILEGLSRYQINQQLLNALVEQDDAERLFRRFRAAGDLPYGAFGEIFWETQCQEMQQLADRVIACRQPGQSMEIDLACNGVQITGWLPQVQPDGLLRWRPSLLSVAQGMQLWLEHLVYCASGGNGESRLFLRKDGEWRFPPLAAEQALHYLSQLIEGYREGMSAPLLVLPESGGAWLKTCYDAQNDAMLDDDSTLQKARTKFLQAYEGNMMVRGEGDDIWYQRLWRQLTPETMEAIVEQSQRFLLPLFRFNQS
Sequence of RecBCD enzyme subunit RecC (Escherichia coli (strain K12)) + RecBCD enzyme subunit RecB (Escherichia coli (strain K12)) (P08394 whole entry, looked up): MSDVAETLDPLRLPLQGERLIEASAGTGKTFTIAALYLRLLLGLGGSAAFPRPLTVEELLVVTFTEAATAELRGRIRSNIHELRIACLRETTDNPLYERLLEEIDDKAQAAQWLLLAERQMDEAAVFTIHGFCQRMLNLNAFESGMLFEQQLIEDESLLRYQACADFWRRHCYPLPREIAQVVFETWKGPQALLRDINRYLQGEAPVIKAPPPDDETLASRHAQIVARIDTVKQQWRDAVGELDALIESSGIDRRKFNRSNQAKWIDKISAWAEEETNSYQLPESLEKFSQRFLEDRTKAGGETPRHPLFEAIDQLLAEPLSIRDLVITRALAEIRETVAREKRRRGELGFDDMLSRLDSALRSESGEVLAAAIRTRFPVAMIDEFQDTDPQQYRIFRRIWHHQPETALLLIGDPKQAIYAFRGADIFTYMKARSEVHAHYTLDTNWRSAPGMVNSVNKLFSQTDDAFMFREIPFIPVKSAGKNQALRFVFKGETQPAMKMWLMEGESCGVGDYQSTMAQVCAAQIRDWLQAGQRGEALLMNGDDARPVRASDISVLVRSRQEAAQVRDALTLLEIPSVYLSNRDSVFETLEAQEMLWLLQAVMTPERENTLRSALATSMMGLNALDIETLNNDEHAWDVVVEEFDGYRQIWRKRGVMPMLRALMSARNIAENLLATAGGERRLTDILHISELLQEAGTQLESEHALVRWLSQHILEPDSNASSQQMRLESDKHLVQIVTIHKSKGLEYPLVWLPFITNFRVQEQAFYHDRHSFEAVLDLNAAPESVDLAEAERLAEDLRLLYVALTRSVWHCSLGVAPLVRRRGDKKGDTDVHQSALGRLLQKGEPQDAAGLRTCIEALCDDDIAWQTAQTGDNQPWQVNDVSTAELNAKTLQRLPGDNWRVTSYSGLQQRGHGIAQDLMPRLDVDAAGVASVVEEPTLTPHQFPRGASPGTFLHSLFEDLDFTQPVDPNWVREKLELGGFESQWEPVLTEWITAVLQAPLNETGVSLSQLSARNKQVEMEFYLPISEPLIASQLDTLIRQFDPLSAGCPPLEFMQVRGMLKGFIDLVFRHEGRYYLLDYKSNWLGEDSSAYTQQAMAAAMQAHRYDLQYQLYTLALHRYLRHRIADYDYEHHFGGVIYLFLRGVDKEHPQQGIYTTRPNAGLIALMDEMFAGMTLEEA

IC50	Structure (SMILES)
> 100 µM (inactive)	O=C(Nc1ncccn1)c1ccc([N+](=O)[O-])o1
3 µM	CCn1cc(C(=O)O)c(=O)c2cc(F)c(N3CCN(C(=S)Nc4cccc(C(F)(F)F)c4)CC3)cc21
> 166 µM (inactive)	C=CCn1c(Sc2ncc([N+](=O)[O-])s2)n[nH]c1=O
22 µM	COC(=O)c1c(-c2ccccc2)csc1NC(=O)c1cnccn1
> 100 µM (inactive)	Cc1ccc2nc(/C(C#N)=C\c3ccc([N+](=O)[O-])o3)[nH]c2c1
47 µM	Cc1sc(NC(=O)c2ccc(Br)o2)c(C#N)c1C
51 µM	N#Cc1c(NC(=O)c2ccc([N+](=O)[O-])o2)sc2c1CCC2
> 100 µM (inactive)	CC(=O)Nc1ccc2nc(NC(=O)c3ccc([N+](=O)[O-])o3)sc2c1
> 100 µM (inactive)	O=C(Nc1ccc(N2CCOCC2)cc1)c1ccc([N+](=O)[O-])o1
inactive	N#Cc1c(NC(=O)c2ccco2)sc2c1CCC2
> 100 µM (inactive)	O=C(NCc1cccnc1)c1ccc([N+](=O)[O-])o1
40 µM	CCn1cc(C(=O)O)c(=O)c2cc(F)c(N3CCN(C(=S)Nc4ccccc4C(F)(F)F)CC3)cc21
18 µM	CCn1cc(C(=O)O)c(=O)c2cnc(N3CCN(C(=S)NC(C)c4ccccc4)CC3)nc21 (stereo unspecified)
> 100 µM (inactive)	N#Cc1c(NC(=O)c2ccc(-c3ccccc3[N+](=O)[O-])o2)sc2c1CCCC2
9 µM	CCn1cc(C(=O)O)c(=O)c2cnc(N3CCN(C(=S)NC(=O)c4cccc(C)c4)CC3)nc21
> 100 µM (inactive)	O=C(Nc1cccc(NC(=O)c2ccccc2Cl)c1)c1ccc([N+](=O)[O-])o1

IC50	Structure (SMILES)
11 µM	CCn1cc(C(=O)O)c(=O)c2cnc(N3CCN(C(=S)Nc4ccc(Cl)cc4)CC3)nc21
> 100 µM (inactive)	Cc1ccc(C(=O)Nc2sc3c(c2C#N)CCCCC3)o1
> 100 µM (inactive)	CC1(C)Cc2c(sc(NC(=O)c3ccco3)c2C#N)CO1
> 100 µM (inactive)	O=C(OCC(=O)c1cccs1)c1ccc([N+](=O)[O-])o1
> 100 µM (inactive)	N#Cc1c(NC(=O)c2ccccc2)sc2c1CCC2
13 µM and 40 µM	CCn1cc(C(=O)O)c(=O)c2cnc(N3CCN(C(=S)Nc4ccccc4C(F)(F)F)CC3)nc21
> 100 µM (inactive)	N#Cc1c(NC(=O)c2ccccc2C(=O)O)sc2c1CCCC2
20 µM	CCn1cc(C(=O)O)c(=O)c2cnc(N3CCN(C(=S)NCc4ccccc4)CC3)nc21
33 µM and 42 µM	N#Cc1c(NC(=O)c2cnccn2)sc2c1CCCC2
> 100 µM (inactive)	NC(=O)c1ccsc1NC(=O)COC(=O)c1ccc([N+](=O)[O-])o1
inactive	CCn1cc(C(=O)O)c(=O)c2cnc(N3CCN(C(=S)NC4CC5CCC4C5)CC3)nc21 (stereo unspecified)
inactive	CNC(=O)c1c(NC(=O)c2nc(SCc3ccccc3)ncc2Cl)sc2c1CCCC2
> 100 µM (inactive)	N#Cc1c(NC(=O)c2cccc(F)c2)sc2c1CCCC2
> 100 µM (inactive)	Cc1cccnc1NC(=O)c1ccc([N+](=O)[O-])o1
4 µM	CCn1cc(C(=O)O)c(=O)c2cnc(N3CCN(C(=S)Nc4cccc(C(F)(F)F)c4)CC3)nc21
